Published values pooled from the literature.
Each line is one published result; the experiments were not run side by side.
Target: Serine/threonine-protein kinase PLK2 (PLK2, Homo sapiens, UniProt Q9NYY3)

| Structure (SMILES) | test | setting | measurement | result |
| --- | --- | --- | --- | --- |
| O=C(O)c1cc(-c2ccc(C3CCNCC3)cc2)c2ccc(-c3ccc(C(F)(F)F)cc3)cc2c1 | cell-free assay, competition with immobilised ligand | 1 µM | remaining binding | 100% |
| COc1cc(-c2cc(-c3ccc(N4CCNCC4)cc3)cnc2C)cc(OC)c1OC | enzyme activity, inhibitor | 0.1 µM | inhibition | 7% |
| COc1cc(-c2cn(C3CCc4c(F)cccc4N(CC(F)(F)F)C3=O)nn2)ccc1-n1cnc(C)c1 (stereo not drawn) | cell-free assay, competition with immobilised ligand | 1 µM | remaining binding | 100% |
| CNC(=O)c1cc(Oc2ccc(NC(=O)Nc3ccc(Cl)c(C(F)(F)F)c3)cc2)ccn1 | enzyme activity, inhibitor | 10 µM | inhibition | 15% |
| O=C1CCc2cc(Nc3cc(OC4CCOCC4)c([N+](=O)[O-])cc3Cl)ccc2N1 | cell-free assay, competition with immobilised ligand | 1 µM | remaining binding | 92% |
| Cc1ccc(Nc2nccc(N(C)c3ccc4c(C)n(C)nc4c3)n2)cc1S(N)(=O)=O | enzyme activity, inhibitor | 10 µM | inhibition | -4% |
| COc1cc2c(Nc3ccc(Br)cc3F)ncnc2cc1OCC1CCN(C)CC1 | cell-free assay | 0.5 µM | remaining signal | 103% |
| CCCCN(CCCC)C(=O)CN1C[C@@H](c2cc(OC)c3c(c2)OCO3)[C@H](C(=O)O)[C@H]1CC(C)(C)CCC | cell-free assay, competition with immobilised ligand | 1 µM | remaining binding | 98.4% |
| CC/C(=N\NC(=O)NCc1cccc(O)c1)c1ccc(O)c(C)c1O | enzyme activity, inhibitor | 0.1 µM | inhibition | 1.3% |
| CCN(CC)CCNC(=O)c1c(C)[nH]c(/C=C2\C(=O)Nc3ccc(F)cc32)c1C | enzyme activity, inhibitor | 0.3 µM | inhibition | -2% |
| Cc1ccc(NC(=O)c2ccc(C)c(C(F)(F)F)c2)cc1C#Cc1nn(C2CCC(O)CC2)c2ncnc(N)c12 (stereo not drawn) | cell-free assay | 10 µM | remaining signal | 109% |
| COc1cc(Nc2c(C#N)cnc3cc(OCCCN4CCN(C)CC4)c(OC)cc23)c(Cl)cc1Cl | cell-free assay | 0.5 µM | remaining signal | 100% |
| CO[C@@H](C)c1c(Nc2ccc([C@H](N(C)C(=O)C3CCS(=O)(=O)CC3)C(F)(F)F)cc2)cnc2cc(Cl)nn12 | cell-free assay, competition with immobilised ligand | 1 µM | remaining binding | 100% |
| COc1cc2ncnc(Nc3ccc(Oc4ccccc4)cc3C)c2cc1OC | enzyme activity, inhibitor | 1 µM | inhibition | 5% |
| Cc1ccc(NC(=O)c2ccc(CN3CCN(C)CC3)cc2)cc1Nc1nc(-c2cccnc2)cs1 | cell-free assay | 0.5 µM | remaining signal | 97.9% |
| CO[C@H]1CC[C@H](CNc2ccc(S(=O)(=O)NC(=O)c3ccc(N4CCN(CC5=C(c6ccc(Cl)cc6)CC(C)(C)CC5)CC4)cc3Oc3cnc4[nH]ccc4c3)cc2[N+](=O)[O-])CC1 | cell-free assay, competition with immobilised ligand | 1 µM | remaining binding | 100% |
| CCCS(=O)(=O)Nc1ccc(F)c(C(=O)c2c[nH]c3ncc(-c4ccc(Cl)cc4)cc23)c1F | enzyme activity, inhibitor | 1 µM | inhibition | < 10% |
| CC(C)(O)[C@H]1CC[C@H](Nc2ccc3ncc(-c4cccc(C(F)(F)F)c4)n3n2)CC1 | enzyme activity, inhibitor | 1 µM | remaining activity | 93.5% |
| O=C(Nc1cnn(-c2csc(C(=O)NC3COC3)c2)c1)Nc1ccccc1Cl | enzyme activity, inhibitor | 5 µM | remaining activity | 86% |
| N[C@@H]1CCN(c2nccc(-c3cnn4ncccc34)n2)C1 | binding | 1 µM | remaining binding | 100% |
| O=C1NC(=O)c2cc(Nc3ccc(F)cc3)c(Nc3ccc(F)cc3)cc21 | cell-free assay | 0.5 µM | remaining signal | 99.6% |
| CNC(=O)Nc1ccc2c(c1)[C@@]1(CC2)OC(=O)N(CC(=O)N(Cc2ccc(F)cc2)[C@@H](C)C(F)(F)F)C1=O | cell-free assay, competition with immobilised ligand | 1 µM | remaining binding | 92% |
| CC(C)(C)c1nc2c(s1)c1nc(N)ncc1c1ccc(NS(=O)(=O)c3c(F)cccc3F)c(F)c12 | enzyme activity, inhibitor, radiometric | 1 µM | remaining activity | 91% |
| O=C(Nc1cnn(-c2csc(C(=O)NC3COC3)c2)c1)Nc1c(F)cccc1Cl | enzyme activity, inhibitor | 5 µM | remaining activity | 100% |
